pEC50, pKi: −log10 of the molar value.
Experiments:
[1] = biological target: Serotonin 1 receptors; 5-HT1B & 5-HT1D (Homo sapiens) (UniProt P28222+P28221); experiment: Binding Selectivity was determined [Selectivity = Ki against h5-HT1B receptor / Ki against h5-HT1D receptor]; assay type: protein assay
[2] = biological target: T1, 5-hydroxytryptamine receptor 1D (Homo sapiens, UniProt P28221); experiment: Binding affinity towards human 5-hydroxytryptamine 1D receptor using [3H]5-HT trifluoroacetate as radioligand
[3] = biological target: T2, 5-hydroxytryptamine receptor 1B (Homo sapiens, UniProt P28222); experiment: Binding affinity towards human 5-hydroxytryptamine 1B receptor using [3H]5-HT trifluoroacetate as radioligand
Summary of the method: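 Membrane homogenate (0.1 mg protein/well) incubated in triplicate with [3H]-5-HT (2.5 nM final) in 50 mM Tris, 10 mM MgSO4, 0.5 mM EDTA, 10 µM pargyline, 0.1% ascorbic acid, pH 7.4. Incubation 60 min at room temperature. Nonspecific binding defined with 20 µM 5-HT. Filtration over GF/B, scintillation counting.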

[4] = biological target: T2, 5-hydroxytryptamine receptor 1B; experiment: Adenyl cyclase activity was expressed as percent forskolin response against 5-hydroxytryptamine 1B receptor at concentration 1 uM; assay type: functional
Summary of the method: (§1)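 Agonist test in CHO Pro 5 cells stably transfected with human h5-HT1B or h5-HT1D receptors. Compound added to culture medium with 10 µM forskolin and 0.5 mM IBMX, 30 min at 37 °C. Stopped with cold ethanolic 5 mM EDTA (2:1 v/v) to extract cAMP. cAMP measured by enzyme immunoassay; mean ± SEM from three or more experiments.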

[5] = biological target: T2, 5-hydroxytryptamine receptor 1B; experiment: Adenyl cyclase activity was expressed as percent forskolin response against 5-hydroxytryptamine 1B receptor at concentration 10 uM; assay type: functional; summary of the method: as §1
[6] = biological target: T3, Adrenergic receptor alpha-2 (Homo sapiens, UniProt P08913+P18825+P18089); experiment: Binding affinity towards Alpha-2 adrenergic receptor; assay type: protein assay
T3 sequence (P08913 whole entry): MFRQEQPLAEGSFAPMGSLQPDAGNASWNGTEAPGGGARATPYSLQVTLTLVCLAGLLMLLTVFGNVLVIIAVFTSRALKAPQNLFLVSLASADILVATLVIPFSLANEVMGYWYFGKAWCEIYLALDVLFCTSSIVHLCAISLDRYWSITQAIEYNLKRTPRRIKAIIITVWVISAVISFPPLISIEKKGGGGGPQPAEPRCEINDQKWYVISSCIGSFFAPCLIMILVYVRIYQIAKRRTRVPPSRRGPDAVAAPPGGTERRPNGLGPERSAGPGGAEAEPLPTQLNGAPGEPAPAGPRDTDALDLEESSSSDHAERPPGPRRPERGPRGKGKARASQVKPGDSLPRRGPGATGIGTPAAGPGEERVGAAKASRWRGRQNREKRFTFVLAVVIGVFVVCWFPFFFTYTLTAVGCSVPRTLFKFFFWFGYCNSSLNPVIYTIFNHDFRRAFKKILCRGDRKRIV
T3 sequence (P18825 whole entry): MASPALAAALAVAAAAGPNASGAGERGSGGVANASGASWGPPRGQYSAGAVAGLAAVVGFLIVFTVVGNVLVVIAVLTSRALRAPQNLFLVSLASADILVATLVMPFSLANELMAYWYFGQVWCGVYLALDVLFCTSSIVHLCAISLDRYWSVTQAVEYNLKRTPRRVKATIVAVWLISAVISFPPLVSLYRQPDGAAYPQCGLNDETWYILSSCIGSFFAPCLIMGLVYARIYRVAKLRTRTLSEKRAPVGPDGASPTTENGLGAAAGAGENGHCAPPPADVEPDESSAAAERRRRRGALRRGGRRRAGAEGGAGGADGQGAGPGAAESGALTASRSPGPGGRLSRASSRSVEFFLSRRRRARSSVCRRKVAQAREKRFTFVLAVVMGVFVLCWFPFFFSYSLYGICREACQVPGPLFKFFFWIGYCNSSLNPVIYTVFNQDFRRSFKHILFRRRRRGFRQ
T3 sequence (P18089 whole entry): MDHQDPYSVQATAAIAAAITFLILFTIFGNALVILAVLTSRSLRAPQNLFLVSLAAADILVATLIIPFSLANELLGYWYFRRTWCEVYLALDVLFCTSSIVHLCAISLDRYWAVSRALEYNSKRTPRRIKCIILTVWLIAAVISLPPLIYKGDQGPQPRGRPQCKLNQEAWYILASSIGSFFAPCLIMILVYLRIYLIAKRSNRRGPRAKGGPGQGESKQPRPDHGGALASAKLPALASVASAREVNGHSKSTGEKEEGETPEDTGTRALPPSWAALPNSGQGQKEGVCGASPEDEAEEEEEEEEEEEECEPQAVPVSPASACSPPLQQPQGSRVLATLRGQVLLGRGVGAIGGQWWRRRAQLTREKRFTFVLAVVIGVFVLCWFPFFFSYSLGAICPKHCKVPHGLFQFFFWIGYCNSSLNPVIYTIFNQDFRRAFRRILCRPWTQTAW

[7] = biological target: T1, 5-hydroxytryptamine receptor 1D; experiment: Adenyl cyclase activity was expressed as percent forskolin response against 5-hydroxytryptamine 1D receptor at concentration 1 uM; assay type: functional; summary of the method: as §1
[8] = biological target: T1, 5-hydroxytryptamine receptor 1D; experiment: Adenyl cyclase activity was expressed as percent forskolin response against 5-hydroxytryptamine 1D receptor at concentration 10 uM; assay type: functional; summary of the method: as §1
[9] = Tested for 5-hydroxytryptamine 1D like receptor-mediated vascular effect in rabbit saphenous vein (RSV)
[10] = biological target: Adrenergic receptor alpha; experiment: Binding affinity towards Alpha-1 adrenergic receptor; assay type: protein assay, Canis lupus familiaris

T2 sequence (P28222 whole entry): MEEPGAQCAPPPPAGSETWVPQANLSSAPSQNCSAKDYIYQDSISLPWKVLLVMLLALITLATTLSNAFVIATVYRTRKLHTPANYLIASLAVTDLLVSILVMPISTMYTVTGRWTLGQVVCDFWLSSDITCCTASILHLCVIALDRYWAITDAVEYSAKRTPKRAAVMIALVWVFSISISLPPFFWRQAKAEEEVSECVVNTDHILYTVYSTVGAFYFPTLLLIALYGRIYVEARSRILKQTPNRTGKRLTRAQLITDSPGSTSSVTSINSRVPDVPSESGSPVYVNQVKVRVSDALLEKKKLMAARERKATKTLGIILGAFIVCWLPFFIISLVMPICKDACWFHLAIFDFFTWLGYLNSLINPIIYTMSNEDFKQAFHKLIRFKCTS
T1 sequence (P28221 whole entry): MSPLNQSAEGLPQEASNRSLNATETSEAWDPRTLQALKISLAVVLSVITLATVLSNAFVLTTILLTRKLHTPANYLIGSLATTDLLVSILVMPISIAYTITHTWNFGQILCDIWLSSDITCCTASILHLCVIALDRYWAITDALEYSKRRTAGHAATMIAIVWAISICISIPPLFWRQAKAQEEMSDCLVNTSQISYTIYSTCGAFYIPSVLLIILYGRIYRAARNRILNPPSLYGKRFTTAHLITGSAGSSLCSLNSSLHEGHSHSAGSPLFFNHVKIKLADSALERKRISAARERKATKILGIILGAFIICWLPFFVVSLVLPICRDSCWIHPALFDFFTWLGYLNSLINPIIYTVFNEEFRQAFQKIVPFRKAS

| Compound | Selectivity [1] | pKi [2] | pKi [3] | other results |
| --- | --- | --- | --- | --- |
| CC(C)c1ccc(CC2=NCCN2)cc1 | 8 |  |  |  |
| Nc1ccc(CC2=NCCN2)cc1 |  | < 5.00 | < 5.00 |  |
| Cc1cc(C(C)C)cc(C)c1CC1=NCCN1 | 34 | 8.96 |  | Response [4]: 53%; Response [5]: 56%; Ki [6]: > 500 nM; Response [7]: 34%; Response [8]: 34%; pEC50 [9]: 6.86; Ki [10]: 65 nM |
| Cc1cc(C(C)(C)C)cc(C)c1CC1=NCCN1C |  |  | < 5.30 |  |
| Cc1cc(C(C)(C)C)ccc1CC1=NCCN1 | 105 |  |  | Response [4]: 63%; Response [5]: 58%; Ki [6]: > 500 nM; Response [7]: 51%; Response [8]: 50%; pEC50 [9]: 5.78; Ki [10]: 154 nM |
| Cc1cc(C)c(CC2=NCCN2)c(C)c1 | 48 | 7.14 |  | Response [4]: 49%; Response [5]: 52%; Response [7]: 23%; Response [8]: 49%; pEC50 [9]: 6.82 |
| Cc1cc(Br)cc(C)c1CC1=NCCN1 | 21 |  |  |  |
| CNCCc1c(C)cc(C(C)(C)C)cc1C |  | < 5.30 | < 5.00 |  |
| CCCc1ccc(CC2=NCCN2)cc1 | > 4 | 5.62 | < 5.00 |  |
| CN1CCN=C1Cc1ccccc1 |  |  | < 5.00 |  |
| Cc1cccc(C)c1CC1=NCCN1 | > 4 | 5.66 | < 5.00 |  |
| Oc1cccc(CC2=NCCN2)c1 | < 1 | < 5.00 | 5.43 |  |
| Cc1ccc(O)c(C)c1CC1=NCCN1 | 6 | 5.99 | 5.24 |  |
| CCCCc1ccc(CC2=NCCN2)cc1 | > 4 | 5.60 | < 5.00 |  |
| Cc1ccc(CC2=NCCN2)c(C)c1OCc1ccccc1 | 4 | 5.96 | 5.41 |  |
| Cc1cc(C(C)(C)C)cc(C)c1CCN |  | 5.87 | < 5.00 |  |
| c1ccc(CC2=NCCN2)cc1 [TOLAZOLINE] |  | < 5.00 | < 5.00 |  |
| O=[N+]([O-])c1ccc(CC2=NCCN2)cc1 |  | < 5.00 | < 5.00 |  |
| Cc1cc(C(C)(C)C)c(O)c(C)c1CC1=NCCN1 [OXYMETAZOLINE] |  |  | 9.52 | Response [4]: 57%; Response [5]: 40%; Response [7]: 40%; Response [8]: 35% |
| CC(C)(C)c1ccc(CC2=NCCN2)cc1 | 65 |  | 5.17 | Response [4]: 99%; Response [5]: 86%; Ki [6]: 1120 nM; Response [7]: 69%; Response [8]: 65%; pEC50 [9]: < 5.00; Ki [10]: 2625 nM |
| c1ccc(-c2ccc(CC3=NCCN3)cc2)cc1 |  | < 5.00 | < 5.00 |  |
| Cc1cc(C(C)(C)C)cc(C)c1CC1=NCCN1 [XYLOMETAZOLINE] |  |  | 7.85 | Response [4]: 51%; Response [5]: 64%; Ki [6]: > 500 nM; Response [7]: 38%; Response [8]: 41%; Ki [10]: 91 nM |
| Cc1ccc(CC2=NCCN2)c(C)c1O | 1 | 5.72 | 5.70 |  |
| CCc1ccc(CC2=NCCN2)cc1 |  | < 5.00 | < 5.00 |  |
| Brc1ccc(CC2=NCCN2)cc1 | > 2 | 5.36 | < 5.00 |  |
| COc1cccc(CC2=NCCN2)c1 |  |  | 5.79 |  |

— ChEMBL document CHEMBL1131255, “Benzylimidazolines as h5-HT1B/1D serotonin receptor ligands: a structure-affinity investigation” (J Med Chem, 1998)
